Measurements as given in ChEMBL document CHEMBL1147932, “Design, synthesis, and biological activities of novel Ligustrazine derivatives” (Bioorg Med Chem, 2007).

Legend:
Plasma = test: Inhibition of ADP-induced platelet aggregation in rabbit plasma at 200 uM; assay type: functional, Oryctolagus cuniculus; design: scale not given: the % may be the effect or the level left
In short: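 Rabbit blood anticoagulated with 3.8% trisodium citrate, with ADP as inducer; blank and ADP-control cuvettes included. Platelet-rich plasma was taken from the supernatant after 270 g/5 min. Platelet-poor plasma came from re-spinning at 1000 g/10 min. Aggregation was read on an aggregometer and reported as mean platelet aggregation rate (A%), n = 6.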

ECV-304 = test: Protection of hydrogen peroxide-induced damage in ECV304 cells; assay type: functional, cell-based; conditions: Homo sapiens

Cc1nc(C)c(CN2CCN(Cc3cccc(Cl)c3)CC2)nc1C
Activity (Plasma): 10.56%
EC50 (ECV-304): 503 µM

Cc1nc(C)c(CN2CCN(Cc3ccc(Cl)cc3)CC2)nc1C
Activity (Plasma): 12.31%
EC50 (ECV-304): 339 µM

Cc1nc(C)c(CN2CCN(Cc3ccc(Cl)cc3Cl)CC2)nc1C
Activity (Plasma): 5.7%
EC50 (ECV-304): 424 µM

Cc1nc(C)c(CN2CCN(Cc3ccccc3Br)CC2)nc1C
Activity (Plasma): 7.68%
EC50 (ECV-304): 784 µM

Cc1nc(C)c(CN2CCN(Cc3ccc(Br)cc3)CC2)nc1C
Activity (Plasma): 13.26%
EC50 (ECV-304): 845 µM

Cc1nc(C)c(CN2CCN(Cc3cccc(C#N)c3)CC2)nc1C
Activity (Plasma): 14.19%
EC50 (ECV-304): 1110 µM

Cc1nc(C)c(CN2CCN(Cc3ccc(C#N)cc3)CC2)nc1C
Activity (Plasma): 11.37%
EC50 (ECV-304): 417 µM

Cc1nc(C)c(CN2CCN(Cc3ccc([N+](=O)[O-])cc3)CC2)nc1C
Activity (Plasma): 14.22%
EC50 (ECV-304): 299 µM

Cc1nc(C)c(CN2CCN(c3ccccc3)CC2)nc1C
Activity (Plasma): 21.43%
EC50 (ECV-304): 665 µM

Cc1nc(C)c(CN2CCNCC2)nc1C
Activity (Plasma): 11.36%
EC50 (ECV-304): 481 µM

Cc1nc(C)c(CN2CCN(C/C=C/c3ccccc3)CC2)nc1C
Activity (Plasma): 8.36%
EC50 (ECV-304): 428 µM

Cc1nc(C)c(CN2CCN(C(c3ccccc3)c3ccccc3)CC2)nc1C
Activity (Plasma): 9.88%
EC50 (ECV-304): 218 µM

Cc1nc(C)c(CN2CCN(C(c3ccc(F)cc3)c3ccc(F)cc3)CC2)nc1C
Activity (Plasma): 6.32%
EC50 (ECV-304): 223 µM

Cc1nc(C)c(CN2CCN(C(c3ccccc3)c3ccc(Cl)cc3)CC2)nc1C (stereo unspecified)
Activity (Plasma): 5.19%
EC50 (ECV-304): 253 µM

Cc1nc(C)c(CN2CCN(Cc3nc(C)c(C)nc3C)CC2)nc1C
Activity (Plasma): 19.36%
EC50 (ECV-304): 311 µM

Cc1nc(C)c(CN2CCN(Cc3ccccc3)CC2)nc1C
Activity (Plasma): 9.06%
EC50 (ECV-304): 246 µM

Cc1ccc(CN2CCN(Cc3nc(C)c(C)nc3C)CC2)cc1
Activity (Plasma): 17.69%
EC50 (ECV-304): 328 µM

CCc1ccc(CN2CCN(Cc3nc(C)c(C)nc3C)CC2)cc1
Activity (Plasma): 13.56%
EC50 (ECV-304): 375 µM

Cc1nc(C)c(CN2CCN(Cc3ccc(C(C)(C)C)cc3)CC2)nc1C
Activity (Plasma): 15.32%
EC50 (ECV-304): 431 µM

Cc1nc(C)c(CN2CCN(Cc3ccccc3C#N)CC2)nc1C
Activity (Plasma): 12.16%
EC50 (ECV-304): 637 µM

Cc1nc(C)c(CN2CCN(CCc3ccccc3)CC2)nc1C
Activity (Plasma): 9.77%
EC50 (ECV-304): 542 µM

Cc1nc(C)c(CN2CCN(Cc3ccccc3Cl)CC2)nc1C
Activity (Plasma): 9.67%
EC50 (ECV-304): 405 µM

Cc1nc(C)c(C)nc1C [LIGUSTRAZINE]
Activity (Plasma): 7.86%
EC50 (ECV-304): 452 µM
